This is an account of results in ChEMBL document CHEMBL4406821, “Novel dual inhibitors targeting CDK4 and VEGFR2 synergistically suppressed cancer progression and angiogenesis” (Eur J Med Chem, 2019).

Data set [1] has as its system HeLa. In words: Induction of apoptosis in human HeLa cells assessed as increase in late apoptotic cells at 20 to 40 nM incubated for 48 hrs by annexin V FITC and propidium iodide staining based flow cytometry. It is filed as functional, cell-based. The procedure, abridged: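 Cells were treated for 48 h, stained with FITC Annexin V and PI, and analyzed by flow cytometry to count early and late apoptotic cells.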
Background: Flow cytometry measures light scatter and fluorescence of single cells or particles in a stream.

For data set [2], the system named is SiHa. Briefly: Antitumor activity against human SiHa cells xenografted in NOD/SCID BALB/c mouse assessed as tumor growth inhibition at 10 to 40 mg/kg, po administered for 21 days. It is filed as functional, organism-based.
Data set [3] can be described thus: Toxicity in NOD/SCID BALB/c mouse xenografted with human SiHa cells assessed as toxic effects in lungs at 40 mg/kg, po administered for 48 hrs by hematoxylin and eosin staining method. The format is organism-based. As to conditions: in vivo. (Xenograft models place foreign cells or tissue in a host animal.)
Data set [4] in a line: Toxicity in NOD/SCID BALB/c mouse xenografted with human SiHa cells assessed as toxic effects in brain at 40 mg/kg, po administered for 48 hrs by hematoxylin and eosin staining method. The format is organism-based. As to conditions: in vivo.
Data set [5] has as its target Activin receptor type-1B (Homo sapiens) (UniProt P36896). Briefly: Inhibition of recombinant human ALK4 (150 to end residues) at 1 uM using as casein substrate incubated for 40 mins in presence of [gamma-33P]-ATP by scintillation counting method relative to control. The procedure, abridged: (§1)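 Kinase panel profiling at 1 μM performed by Eurofins KinaseProfiler; percent inhibition reported as mean of two independent experiments.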

Data set [6] concerns the target Serine/threonine-protein kinase BRSK1 (Homo sapiens) (UniProt Q8TDC3). In words: Inhibition of recombinant human BRSK1 (2 to end residues) at 1 uM using KKKVSRSGLYRSP as substrate incubated for 40 mins in presence of [gamma-33P]-ATP by scintillation counting method relative to control. An outline of the steps:
as §1

In data set [7] the test system is Serine/threonine-protein kinase B-raf (Homo sapiens), P15056 [V600E]. Briefly: Inhibition of recombinant human BRAF V599E mutant (416 to end residues) at 1 uM using myelin as substrate incubated for 40 mins in presence of [gamma-33P]-ATP by scintillation counting method relative to control. The procedure, abridged: as §1
Data set [8] deals with Calcium/calmodulin-dependent protein kinase type 1 (Homo sapiens) (UniProt Q14012). In words: Inhibition of recombinant human CAMKIalpha (2 to end residues) at 1 uM using […] as substrate incubated for 40 mins in presence of [gamma-33P]-ATP by scintillation counting method relative to control. An outline of the steps:
(§2)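 Tested at a single 1 uM in an outsourced commercial kinase-profiling panel, read as percent inhibition. Each value is the mean of two independent experiments.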

In data set [9] the target is Death-associated protein kinase 1 (Homo sapiens) (UniProt P53355). Briefly: Inhibition of recombinant human DAPK1 (1 to 296 residues) at 1 uM using KKLNRTLSFAEPG as substrate incubated for 40 mins in presence of [gamma-33P]-ATP by scintillation counting method relative to control. The procedure, abridged: as §2
Data set [10] has as its target Ephrin type-A receptor 2 (Homo sapiens) (UniProt P29317). In words: Inhibition of recombinant human EPhA2 (596 to 900 residues) at 1 uM using poly(Glu, Tyr) 4:1as substrate incubated for 40 mins in presence of [gamma-33P]-ATP by scintillation counting method relative to control.
Data set [11] deals with Ephrin type-B receptor 1 (Homo sapiens) (UniProt P54762). Briefly: Inhibition of recombinant human EPhB1 (564 to end residues) at 1 uM using KVEKIGEGTYGVVYK as substrate incubated for 40 mins in presence of [gamma-33P]-ATP by scintillation counting method relative to control.
Data set [12] has as its target Insulin-like growth factor 1 receptor (Homo sapiens) (UniProt P08069). In words: Inhibition of recombinant activated human IGF1R (959 to end residues) at 1 uM using KKKSPGEYVNIEFG as substrate incubated for 40 mins in presence of [gamma-33P]-ATP by scintillation counting method relative to control. The procedure, abridged: as §1
The target of data set [13] is Tyrosine-protein kinase Lck (Homo sapiens) (UniProt P06239). In words: Inhibition of recombinant human full length LCK at 1 uM using KVEKIGEGTYGVVYK as substrate incubated for 40 mins in presence of [gamma-33P]-ATP by scintillation counting method relative to control.
The target of data set [14] is Serine/threonine-protein kinase STK11 (Homo sapiens) (UniProt Q15831). In words: Inhibition of recombinant human full length LKB1 at 1 uM using LSNLYHQGKFLQTFCGSPLYRRR as substrate incubated for 40 mins in presence of [gamma-33P]-ATP by scintillation counting method relative to control.
The target of data set [15] is Dual specificity mitogen-activated protein kinase kinase 4 (Mus musculus) (UniProt P47809). In words: Inhibition of recombinant mouse MKK4 (34 to end residues) at 1 uM using unactive JNK1a1 as substrate incubated for 40 mins in presence of [gamma-33P]-ATP by scintillation counting method relative to control.
Data set [16] deals with Receptor-interacting serine/threonine-protein kinase 1 (Homo sapiens) (UniProt Q13546). Briefly: Inhibition of recombinant human RIPK1 (8 to 322 residues) at 1 uM using myelin basic protein as substrate incubated for 40 mins in presence of [gamma-33P]-ATP by scintillation counting method relative to control.
Data set [17] addresses Ribosomal protein S6 kinase alpha-2 (Homo sapiens) (UniProt Q15349). Briefly: Inhibition of recombinant human full length RSK3 at 1 uM using KKKNRTLSVA as substrate incubated for 40 mins in presence of [gamma-33P]-ATP by scintillation counting method relative to control.
The target in data set [18] is Mitogen-activated protein kinase kinase kinase 7 (Homo sapiens) (UniProt O43318). In words: Inhibition of recombinant human TAK1 (1 to 303 residues) at 1 uM using casein as substrate incubated for 40 mins in presence of [gamma-33P]-ATP by scintillation counting method relative to control.
In data set [19] the target is Fibroblast growth factor receptor 2 (Homo sapiens) (UniProt P21802). In words: Inhibition of recombinant human FGFR2 (456 to 770 residues) at 1 uM using poly(Glu, Tyr) 4:1 as substrate incubated for 40 mins in presence of [gamma-33P]-ATP by scintillation counting method relative to control.
The target in data set [20] is Phosphatidylinositol 3-kinase C2 domain-containing subunit gamma (Homo sapiens) (UniProt O75747). Briefly: Inhibition of recombinant human PI3KC2gamma (468 to 1203 residues) at 1 uM using phosphatidylinositol as substrate incubated for 40 mins in presence of [gamma-33P]-ATP by scintillation counting method relative to control.
Data set [21] deals with HUVEC. In words: Antiproliferative activity against HUVEC cells assessed as reduction in cell viability at 20 to 40 nM by CCK8 assay. It is filed as functional, cell-based. The conditions noted are these: Homo sapiens, TDE = time-dependent effect. The procedure, abridged: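 HUVECs, 3×10³ cells/well, kept in 1640 medium with 10% FBS at 37°C and 5% CO₂. Cells were treated at 20 or 40 nM or vehicle, and viability was read by CCK-8 (absorbance 450 nm) at 0, 12, 24, 36, 48, 60 and 72 h. Five replicates per sample.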
In general terms: Formazan colour is commonly taken as a measure of viable cells.

The nature of data set [22]: Toxicity in BALB/c mouse assessed as effect on blood parameter by measuring monocytes content at 40 mg/kg, po administered once two days for 4 times by hematology analyzer. The conditions noted are these: in vivo.

Usually inhibition stands for the share of the control response that was lost under treatment.

Calls of active or inactive are those of the source. The calls are words filed in the database; no cut-off is given here.

Receptor-interacting serine/threonine-protein kinase 1 (Homo sapiens), sequence (Q13546 whole entry, the tested form may be a part): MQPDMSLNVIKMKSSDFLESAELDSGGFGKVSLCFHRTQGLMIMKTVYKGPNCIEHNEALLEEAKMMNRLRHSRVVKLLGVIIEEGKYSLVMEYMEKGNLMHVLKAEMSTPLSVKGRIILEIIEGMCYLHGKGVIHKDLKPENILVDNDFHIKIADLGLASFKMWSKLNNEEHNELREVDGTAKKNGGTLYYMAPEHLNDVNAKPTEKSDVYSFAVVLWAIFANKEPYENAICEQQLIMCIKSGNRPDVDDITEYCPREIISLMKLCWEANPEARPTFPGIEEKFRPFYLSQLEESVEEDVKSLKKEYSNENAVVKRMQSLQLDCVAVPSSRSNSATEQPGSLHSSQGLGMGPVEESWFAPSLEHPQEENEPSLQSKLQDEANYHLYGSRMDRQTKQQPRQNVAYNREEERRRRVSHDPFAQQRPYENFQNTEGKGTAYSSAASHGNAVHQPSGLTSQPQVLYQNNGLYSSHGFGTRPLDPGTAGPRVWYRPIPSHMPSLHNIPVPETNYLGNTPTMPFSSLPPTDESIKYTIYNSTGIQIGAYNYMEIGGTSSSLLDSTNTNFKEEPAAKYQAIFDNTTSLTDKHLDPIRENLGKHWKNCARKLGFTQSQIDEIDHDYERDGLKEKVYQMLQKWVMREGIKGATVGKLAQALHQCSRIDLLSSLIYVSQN
Insulin-like growth factor 1 receptor (Homo sapiens), sequence (P08069 31-736 limits assumed): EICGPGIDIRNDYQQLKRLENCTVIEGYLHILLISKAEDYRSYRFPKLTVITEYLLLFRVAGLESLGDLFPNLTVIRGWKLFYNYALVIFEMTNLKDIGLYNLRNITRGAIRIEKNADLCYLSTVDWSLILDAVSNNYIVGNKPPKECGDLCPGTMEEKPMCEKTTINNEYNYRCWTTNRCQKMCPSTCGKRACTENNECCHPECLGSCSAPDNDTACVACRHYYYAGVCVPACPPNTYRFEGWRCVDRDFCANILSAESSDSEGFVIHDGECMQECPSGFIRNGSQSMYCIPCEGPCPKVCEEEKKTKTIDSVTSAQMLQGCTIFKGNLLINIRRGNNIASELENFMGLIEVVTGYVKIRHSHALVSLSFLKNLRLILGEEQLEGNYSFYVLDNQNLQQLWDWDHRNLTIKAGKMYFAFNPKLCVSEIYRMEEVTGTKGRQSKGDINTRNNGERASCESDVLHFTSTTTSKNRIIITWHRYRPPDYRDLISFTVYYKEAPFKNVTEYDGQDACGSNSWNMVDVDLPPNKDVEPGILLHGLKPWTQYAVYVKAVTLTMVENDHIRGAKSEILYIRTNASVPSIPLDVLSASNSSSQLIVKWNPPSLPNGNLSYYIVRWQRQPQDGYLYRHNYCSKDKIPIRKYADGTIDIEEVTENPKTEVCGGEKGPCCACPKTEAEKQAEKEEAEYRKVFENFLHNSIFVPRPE
Insulin-like growth factor 1 receptor (Homo sapiens), sequence (P08069 741-1367 limits assumed): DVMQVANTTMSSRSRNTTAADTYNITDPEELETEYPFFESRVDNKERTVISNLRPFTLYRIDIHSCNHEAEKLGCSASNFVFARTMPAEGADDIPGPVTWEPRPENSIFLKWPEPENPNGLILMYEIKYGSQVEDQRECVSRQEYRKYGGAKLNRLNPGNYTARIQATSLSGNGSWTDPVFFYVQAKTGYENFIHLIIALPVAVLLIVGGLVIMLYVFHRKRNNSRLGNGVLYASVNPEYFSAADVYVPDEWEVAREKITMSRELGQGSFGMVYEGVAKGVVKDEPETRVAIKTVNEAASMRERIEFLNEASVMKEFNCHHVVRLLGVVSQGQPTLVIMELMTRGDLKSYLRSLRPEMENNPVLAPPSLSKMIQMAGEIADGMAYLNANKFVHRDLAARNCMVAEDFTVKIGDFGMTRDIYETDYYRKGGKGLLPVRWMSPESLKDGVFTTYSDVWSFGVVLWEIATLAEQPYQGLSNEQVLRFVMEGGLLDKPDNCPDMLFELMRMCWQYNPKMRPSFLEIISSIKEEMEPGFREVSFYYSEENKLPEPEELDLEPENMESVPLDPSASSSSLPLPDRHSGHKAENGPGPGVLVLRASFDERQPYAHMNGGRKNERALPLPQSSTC
Serine/threonine-protein kinase BRSK1 (Homo sapiens), sequence (Q8TDC3 whole entry): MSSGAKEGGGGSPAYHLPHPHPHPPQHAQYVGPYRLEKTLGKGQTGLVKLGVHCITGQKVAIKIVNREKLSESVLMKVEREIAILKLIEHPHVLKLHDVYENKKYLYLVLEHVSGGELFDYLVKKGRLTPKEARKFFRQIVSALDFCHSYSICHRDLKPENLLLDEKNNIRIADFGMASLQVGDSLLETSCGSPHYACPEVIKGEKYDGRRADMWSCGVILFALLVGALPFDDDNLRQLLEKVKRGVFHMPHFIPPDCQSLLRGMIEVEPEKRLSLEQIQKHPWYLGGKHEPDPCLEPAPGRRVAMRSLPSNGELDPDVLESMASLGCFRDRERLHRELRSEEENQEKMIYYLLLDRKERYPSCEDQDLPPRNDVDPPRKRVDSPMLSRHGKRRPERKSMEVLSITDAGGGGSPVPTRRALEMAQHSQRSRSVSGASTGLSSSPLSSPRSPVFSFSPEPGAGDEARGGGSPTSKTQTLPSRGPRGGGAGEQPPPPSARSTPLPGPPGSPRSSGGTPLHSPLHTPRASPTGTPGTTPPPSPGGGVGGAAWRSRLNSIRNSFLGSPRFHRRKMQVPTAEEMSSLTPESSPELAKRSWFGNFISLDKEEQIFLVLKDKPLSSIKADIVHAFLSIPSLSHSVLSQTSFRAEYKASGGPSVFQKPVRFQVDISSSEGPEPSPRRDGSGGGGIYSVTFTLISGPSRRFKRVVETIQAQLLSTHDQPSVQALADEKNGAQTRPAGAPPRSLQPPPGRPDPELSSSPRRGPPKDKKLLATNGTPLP
Ephrin type-B receptor 1 (Homo sapiens), sequence (P54762 whole entry): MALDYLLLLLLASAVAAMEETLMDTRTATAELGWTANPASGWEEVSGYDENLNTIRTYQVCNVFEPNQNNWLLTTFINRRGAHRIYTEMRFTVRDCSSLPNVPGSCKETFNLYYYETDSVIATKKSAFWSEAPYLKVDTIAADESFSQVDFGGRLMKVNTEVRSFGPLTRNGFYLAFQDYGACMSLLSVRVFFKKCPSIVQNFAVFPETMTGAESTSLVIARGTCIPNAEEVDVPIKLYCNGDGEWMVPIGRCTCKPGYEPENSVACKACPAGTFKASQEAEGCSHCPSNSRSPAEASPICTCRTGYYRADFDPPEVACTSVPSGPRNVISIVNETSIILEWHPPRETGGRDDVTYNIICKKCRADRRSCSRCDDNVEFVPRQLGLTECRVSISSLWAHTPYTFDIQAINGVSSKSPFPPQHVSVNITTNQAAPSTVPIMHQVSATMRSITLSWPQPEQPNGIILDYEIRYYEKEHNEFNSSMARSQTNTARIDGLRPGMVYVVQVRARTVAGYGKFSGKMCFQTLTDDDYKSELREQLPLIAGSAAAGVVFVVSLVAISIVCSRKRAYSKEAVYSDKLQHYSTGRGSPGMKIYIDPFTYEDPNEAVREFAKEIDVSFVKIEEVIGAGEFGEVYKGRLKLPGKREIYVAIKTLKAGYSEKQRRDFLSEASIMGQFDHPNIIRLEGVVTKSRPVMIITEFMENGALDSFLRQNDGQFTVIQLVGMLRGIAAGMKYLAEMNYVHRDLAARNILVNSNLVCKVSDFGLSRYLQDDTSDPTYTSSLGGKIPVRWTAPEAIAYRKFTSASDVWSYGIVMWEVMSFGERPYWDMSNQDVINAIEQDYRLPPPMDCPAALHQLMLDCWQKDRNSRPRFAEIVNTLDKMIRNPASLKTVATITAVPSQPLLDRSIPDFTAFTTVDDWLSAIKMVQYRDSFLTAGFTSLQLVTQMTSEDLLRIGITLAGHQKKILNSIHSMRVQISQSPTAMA
Calcium/calmodulin-dependent protein kinase type 1 (Homo sapiens), sequence (Q14012 whole entry, looked up): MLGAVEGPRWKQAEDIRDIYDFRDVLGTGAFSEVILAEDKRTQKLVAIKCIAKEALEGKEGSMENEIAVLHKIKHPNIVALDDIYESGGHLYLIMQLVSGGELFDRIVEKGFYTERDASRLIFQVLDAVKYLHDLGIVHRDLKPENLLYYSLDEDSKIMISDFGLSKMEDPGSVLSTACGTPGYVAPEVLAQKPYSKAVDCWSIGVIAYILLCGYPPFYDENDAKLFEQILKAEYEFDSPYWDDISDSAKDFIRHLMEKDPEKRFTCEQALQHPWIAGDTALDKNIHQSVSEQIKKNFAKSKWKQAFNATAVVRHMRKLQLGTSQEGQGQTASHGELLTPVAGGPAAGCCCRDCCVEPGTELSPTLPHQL
Dual specificity mitogen-activated protein kinase kinase 4 (Mus musculus), sequence (P47809 whole entry, the tested form may be a part): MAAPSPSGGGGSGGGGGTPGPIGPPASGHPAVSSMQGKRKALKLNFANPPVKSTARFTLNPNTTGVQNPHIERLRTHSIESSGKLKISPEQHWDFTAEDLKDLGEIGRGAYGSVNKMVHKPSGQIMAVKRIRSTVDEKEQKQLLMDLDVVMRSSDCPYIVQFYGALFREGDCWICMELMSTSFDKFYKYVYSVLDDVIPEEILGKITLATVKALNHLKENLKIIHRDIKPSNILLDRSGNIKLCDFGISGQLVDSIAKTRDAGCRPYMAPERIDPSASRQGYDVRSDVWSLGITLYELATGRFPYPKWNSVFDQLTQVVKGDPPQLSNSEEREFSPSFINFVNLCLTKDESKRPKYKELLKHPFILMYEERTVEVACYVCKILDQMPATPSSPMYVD
Tyrosine-protein kinase Lck (Homo sapiens), sequence (P06239 2-509 limits assumed): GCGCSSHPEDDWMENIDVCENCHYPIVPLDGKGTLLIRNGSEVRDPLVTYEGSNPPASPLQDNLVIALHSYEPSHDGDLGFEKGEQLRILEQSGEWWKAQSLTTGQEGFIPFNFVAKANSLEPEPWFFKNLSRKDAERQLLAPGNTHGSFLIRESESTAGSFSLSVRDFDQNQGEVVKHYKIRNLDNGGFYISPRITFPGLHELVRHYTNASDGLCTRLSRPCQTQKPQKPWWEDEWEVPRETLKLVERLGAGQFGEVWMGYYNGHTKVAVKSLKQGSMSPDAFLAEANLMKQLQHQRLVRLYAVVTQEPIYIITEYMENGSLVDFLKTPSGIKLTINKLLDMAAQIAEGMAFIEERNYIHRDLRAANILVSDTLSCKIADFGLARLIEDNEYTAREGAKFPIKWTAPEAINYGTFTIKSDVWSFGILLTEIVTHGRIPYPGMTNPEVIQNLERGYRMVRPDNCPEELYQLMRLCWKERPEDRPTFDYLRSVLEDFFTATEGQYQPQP

In the case of `Cc1ccc(NC(=O)C2(C(=O)Nc3ccc(Nc4ncc(F)c(-c5cc(F)c6nc(C)n(C(C)C)c6c5)n4)cc3)CC2)cc1`, the outcome in data set [1] was Active. The TGI result in [2] was “Active”. In addition, the Activity result in data set [3], in [4] and in data set [22] was “Non-Toxic” each time. In addition, the inhibition was 46% in data set [5]; 14% in data set [6]; 45% in data set [7]; 0% in data set [8]; 0% in data set [9]; 61% in data set [10]. For the same compound, the inhibition was determined as 66% in data set [11]; 37% in [12]; 49% in [13]; 12% in data set [14]; 12% in data set [15]; 15% in [16]. The inhibition in data set [17] was 26%; in [18], 7%; in data set [19], 4%; in data set [20] it was 38%; in [21] it was “Tde”.
